Compound activity: PubChem, several laboratories
Cl transport mod: KCC2 (human) Cl- transport modulation; actives 2.2% (n = 190,000); B-score of Tl+ flux slope (higher = more flux/activation; lower = inhibition) at 10 µM; AID 1456; KCC2 cells, thallium flux FluoZin-2 fluorescence; Q9H2X9;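 active = thallium flux slope and its plate-corrected score both differing from the plate sample mean at a set confidence after two filtering rounds, in either direction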;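 also: slope of fluorescence scaled to starting intensity during 10 to 20 s after thallium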
Target sequence (Q9H2X9 whole entry, looked up): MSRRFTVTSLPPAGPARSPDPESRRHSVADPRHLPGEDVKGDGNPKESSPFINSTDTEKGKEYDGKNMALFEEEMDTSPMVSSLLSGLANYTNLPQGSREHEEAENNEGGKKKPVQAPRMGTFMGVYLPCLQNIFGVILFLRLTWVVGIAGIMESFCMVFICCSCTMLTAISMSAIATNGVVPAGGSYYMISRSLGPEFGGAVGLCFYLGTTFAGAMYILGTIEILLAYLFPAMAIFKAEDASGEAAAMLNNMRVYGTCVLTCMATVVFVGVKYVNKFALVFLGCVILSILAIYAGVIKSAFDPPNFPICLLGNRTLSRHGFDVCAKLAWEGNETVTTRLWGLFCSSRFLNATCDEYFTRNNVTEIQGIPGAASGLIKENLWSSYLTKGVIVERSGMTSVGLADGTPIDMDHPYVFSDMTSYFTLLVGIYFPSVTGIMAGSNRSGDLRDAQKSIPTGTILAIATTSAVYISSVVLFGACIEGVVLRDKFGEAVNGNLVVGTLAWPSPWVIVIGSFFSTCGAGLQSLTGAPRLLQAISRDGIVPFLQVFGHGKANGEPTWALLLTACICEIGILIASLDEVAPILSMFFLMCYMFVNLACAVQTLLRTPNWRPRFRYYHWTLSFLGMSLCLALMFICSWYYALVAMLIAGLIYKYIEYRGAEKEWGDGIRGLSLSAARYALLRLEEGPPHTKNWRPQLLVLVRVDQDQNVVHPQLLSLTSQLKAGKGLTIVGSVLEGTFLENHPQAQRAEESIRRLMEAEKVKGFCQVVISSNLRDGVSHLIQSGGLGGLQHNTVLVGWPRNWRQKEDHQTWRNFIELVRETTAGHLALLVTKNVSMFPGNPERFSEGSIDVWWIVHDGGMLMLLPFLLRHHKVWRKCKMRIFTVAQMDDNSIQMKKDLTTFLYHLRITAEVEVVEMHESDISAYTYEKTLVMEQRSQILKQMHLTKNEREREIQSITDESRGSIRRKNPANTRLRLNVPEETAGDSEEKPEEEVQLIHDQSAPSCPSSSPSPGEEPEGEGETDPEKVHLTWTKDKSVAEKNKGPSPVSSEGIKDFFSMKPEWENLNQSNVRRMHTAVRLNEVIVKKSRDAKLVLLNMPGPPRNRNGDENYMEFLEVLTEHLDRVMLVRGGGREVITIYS
STAT1 inh: inhibitors of IFN-gamma induced STAT1 signaling; NIH 3T3 STAT1-luciferase reporter, luminescence; actives 0.35% (n = 200,000); inhibition, % at 5.5 µM;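 active = inhibition above a set limit, the mean inhibition across all tested compounds plus 3 SD, cut at about 34% in these data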;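 also: 0% = IFN-gamma with DMSO and 100% = IFN-gamma with 300 µM nifuroxazide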
STAT1 activator: increases IFN-gamma driven STAT1 reporter signal; NIH 3T3 STAT1-luciferase reporter, luminescence; 100% = IFN-gamma alone, no compound; activation (% of control), % at 5.5 µM; AID 932; actives 2.6% (n = 200,000);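 active = activation above the screen-wide mean activation plus 3 SD, cut at about 130% in these data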;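 also: raw ratio to IFN-gamma control signal so 100% means no change and 0% no light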
HSV augment: increases HSV replication in cells; maximum fold increase; HSV replication augmentation in cells, fold increase; actives 0.005% (n = 220,000); AID 1956; in the data active = maximum fold increase above about 1.5; inconclusive = no clear call, values can overlap the other calls; tested in PC3 cells
STAT3 inh: STAT3 signaling inhibition; U3A cells, IL-6 STAT3-luciferase reporter, luminescence; host cell line lacks STAT1; inhibition, % at 5.5 µM; actives 0.89% (n = 190,000);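 active = inhibition above the mean inhibition across all screened compounds plus 3 SD, cut at about 44% in these data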;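 also: 0% = DMSO only wells and 100% = 100 µM nifuroxazide control wells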
STAT3 activator: activators of IL-6 induced STAT3 signaling | U3A cells, IL-6 STAT3-luciferase reporter, luminescence; 100% = signal with IL-6 EC80 alone | activation (% of control), % at 5.6 µM | actives 0.91% (n = 190,000) | AID 871;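 active = activation above the screen-wide mean of compound activation plus 3 SD, cut at about 130% in these data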;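 also: 0% = background luminescence of wells with medium and substrate only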
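Assay system – human STAT1-deficient U3A cells with stable STAT3-luciferase reporter · Also added – IL-6 (33 ng/mL) · Schedule – compound 1 h, then IL-6 6 h at 37 °C · Technique – reporter luminescence signal · Evaluation – % activation versus median of IL-6-stimulated wells · Benchmarks – IL-6-only wells as 100% reference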
KCC2 sec1: confirmation of human KCC2 transport modulators. normalised thallium flux (F/F0 slope) at 10 µM. HEK293-KCC2, thallium flux, FluoZin2 fluorescence; active compounds read high. shares compounds with Cl transport mod. actives 15% (n = 3,700). AID 1713;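 active = thallium flux slope above the same plate's solvent-only control mean plus 3 SD; inconclusive = the two replicate wells disagree; inactive = no significant difference from solvent-only control wells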
KCC2 bumet counter: thallium flux despite bumetanide block in KCC2 cells, secondary assay 3; shares compounds with Cl transport mod; HEK293-KCC2 + bumetanide/ouabain, thallium flux FluoZin2; active compounds read high; normalized thallium flux at 10 µM; actives 49% (n = 3,700); AID 1714;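 active = thallium entry rate above the same plate's blocked-transporter control wells by more than 3 SD; inconclusive = the two repeat wells disagree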;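 also: raw slope of fluorescence over initial fluorescence between 10 and 20 s after thallium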
KCC2 sec2: confirmation of human KCC2 transport modulators. shares compounds with Cl transport mod. HEK293-KCC2, thallium flux FluoZin2 fluorescence; actives lie on both sides; F/F0 rise rate, 10–20 s post-thallium. normalized thallium flux at 10 µM. actives 23% (n = 3,700);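 active = thallium flux slope more than 3 SD above or below the plate's solvent-only control mean, mostly below; inconclusive = the two repeat wells disagreed; inactive = no significant shift from solvent-only controls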;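 also: raw slope with 0.1% DMSO as baseline and bumetanide as block control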
HEK counter1: acts in parental HEK cells, KCC2 counter-screen. shares compounds with Cl transport mod. HEK293 parental cells, thallium flux FluoZin2, ouabain; baseline-ratio fluorescence slope, 10–20 s after thallium. thallium flux rate (normalised fluorescence) at 10 µM. actives 46% (n = 3,700). AID 1716;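 active = thallium flux rate significantly above the same plate's solvent-only control wells, beyond their mean plus 3 SD; inconclusive = the two replicate wells gave conflicting results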
KCC2 ouabain: KCC2 (human) modulation, ouabain retest | AID 1717 | actives 48% (n = 3,700) | HEK293-KCC2, thallium flux FluoZin2 fluorescence; bidirectional: low = inhibitor, high = activator | raw Tl+ flux slope (below DMSO = inhibition, above = activation) at 10 µM | shares compounds with Cl transport mod;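 active = thallium flux slope beyond 3 SD from same-plate DMSO control mean in most replicates, usually higher, sometimes lower; inconclusive = repeat tests gave conflicting results; inactive = no significant difference from controls in most replicates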;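 also: slope of initial-normalized fluorescence between seconds 10 and 20 after thallium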
HEK counter2: parental HEK flux effect, counter-screen 2. thallium flux slope at 10 µM. shares compounds with Cl transport mod. HEK293 parental, thallium flux FluoZin-2 fluorescence slope. actives 33% (n = 3,700). AID 1718;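 active = thallium flux slope above the same plate's solvent-control mean plus 3 SD in both duplicate wells; inconclusive = duplicate wells that disagreed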;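 also: run without ouabain in cells lacking the KCC2 cotransporter; slope of fluorescence scaled to its starting value between 10 and 20 s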
Active calls of the source: *; i = inactive; ? = inconclusive; . = no result given. Sampled rows, rich in hits. Any-hit rate of the full collection: about 5.5%.

SMILES | Cl transport mod | STAT1 inh | STAT1 activator | HSV augment | STAT3 inh | STAT3 activator | KCC2 sec1 | KCC2 bumet counter | KCC2 sec2 | HEK counter1 | KCC2 ouabain | HEK counter2
Cc1cccc(-c2nc(CS(=O)CC(=O)N3CCc4ccccc4C3)c(C)o2)c1 (centres undefined) | . | 5 | 96 | i | 10 | 99 | 0.0074 | 0.0053 | ? | 0.007 | ? | 0.01
CCOc1ccc(OCc2ccc(C(=O)NCC3CCCO3)o2)cc1 (centres undefined) | -0.26 | 2 | 98 | i | 4 | 102 | . | . | . | . | . | .
COc1ccccc1/C=N/NC(=S)NCc1ccco1 | 4.3 | . | . | i | . | . | . | . | . | . | . | .
CCOC(=O)c1c[nH]c2c(C(F)(F)F)cccc2c1=O | -1.6 | -11 | 108 | i | 4 | 99 | . | . | . | . | . | .
COc1ccc(NC(=O)CSc2nnc(CNC(=O)c3ccco3)o2)c(OC)c1 | . | 2 | 96 | i | 1 | 99 | 0.017 | 0.0052 | 0.027 | 0.0071 | 0.016 | 0.01
COC(=O)CN1C(=S)N(c2ccc(OC)cc2)C(=O)/C1=C/c1ccc(OC)cc1 | 0.18 | -4 | 104 | i | 15 | 92 | . | . | . | . | . | .
O=C(NCCCN1CCOCC1)c1onc(CSc2ccc(F)c(F)c2)c1C(=O)NCCCN1CCOCC1 | . | . | . | i | . | . | . | . | . | . | . | .
O=C(COC(=O)c1cccnc1Cl)Nc1nc(-c2ccccc2)cs1 | -5.3* | -11 | 110 | i | 30 | 77 | 0.0056* | 0.0063 | 0.029 | 0.0068 | 0.041* | 0.01
CN(Cc1ccccc1)C(=S)NC(=O)c1ccccc1 | 65* | -5 | 103 | i | 14 | 93 | 0.056* | 0.16* | 0.07* | 0.085* | 0.13* | 0.036*
Cc1noc(C)c1CN1C(=O)NC2(CCc3ccccc3C2)C1=O (centres undefined) | 0.12 | -8 | 107 | i | 7 | 98 | 0.0097 | 0.0069 | 0.034 | 0.0074 | 0.022 | 0.01
CCn1c(=O)c2c(n3c(=S)[nH]nc13)-c1ccccc1CC21CCCCC1 | 65* | 3 | 96 | i | 0 | 102 | 0.0072 | 0.07* | ? | 0.06* | 0.059* | 0.034*
COc1ccc(NC(=O)C2CCCN2C(=O)Nc2ccccc2)cc1OC (centres undefined) | -0.028 | -3 | 103 | i | -2 | 105 | . | . | . | . | . | .
CC1CCCCC12NC(=S)N(c1ccccc1)N2 (centres undefined) | 8.1* | . | . | i | . | . | ? | 0.022* | 0.034 | 0.016* | 0.027 | 0.012*
COc1cccc(C(=O)Nc2cccc(C(=O)N3CCOCC3)c2)c1 | 0.19 | -3 | 104 | i | 2 | 100 | . | . | . | . | . | .
Cc1ccc(OCC(=O)NNC(=S)NC(=O)C(C)(C)C)c(Br)c1 | 50* | -14 | 111 | i | 6 | 101 | 0.025* | 0.098* | ? | 0.068* | 0.065* | 0.024*
Cc1nc2c(c(=O)n1CCC1=CCCCC1)c1nc3ccccc3nc1n2/N=C/c1ccco1 | -5.8* | -21 | 119 | . | 16 | 90 | 0.0062 | 0.0046 | 0.029 | 0.0073 | 0.019 | 0.011
CC(C)c1nc2sc3c(=O)[nH]c(=S)[nH]c3c2c2c1CCC2 | -7.9* | 4 | 97 | i | 12 | 92 | 0.016 | 0.0063* | ? | 0.0051* | 0.0094* | ?
NS(=O)(=O)c1ccc(CCNC(=O)C2CCC(Cn3c(=S)[nH]c4ccccc4c3=O)CC2)cc1 (centres undefined) | 0.83 | -1 | 102 | i | 7 | 98 | . | . | . | . | . | .
COc1cc(/C=C2\SC(=S)N(NS(=O)(=O)c3ccc(C)cc3)C2=O)ccc1O | -4.9* | . | . | ? | . | . | 0.0059 | -0.0052* | 0.018* | 0.0044* | 0.0057* | ?
Fc1ccc(-c2n[nH]c(=S)c3ccccc23)cc1 | 14* | -2 | 101 | i | 8 | 95 | 0.011 | 0.021* | 0.034 | 0.016* | ? | 0.013*
O=C(NC(=S)Nc1ccccc1N1CCOCC1)c1ccc(-c2ccccc2F)o1 | 15* | . | . | i | . | . | 0.011 | 0.028* | 0.037 | 0.034* | 0.031* | 0.012
NC(=S)Nc1nc2ccccc2s1 | 102* | -40 | 134* | i | -55 | 155* | 0.041* | 0.087* | 0.051* | 0.057* | 0.056* | 0.061*
Cc1ccc(-c2nc3sc4c(N)ncnc4c3c3c2CCCC3)cc1 | . | -3 | 103 | i | 25 | 80 | . | . | . | . | . | .
CN=CC1=C(O)c2ccccc2C1=O | 0.17 | -8 | 107 | i | 2 | 103 | . | . | . | . | . | .
O=C(NNC(=O)c1ccc(Cl)cc1Cl)c1csc(-c2cccnc2)n1 | 8.1* | . | . | i | . | . | 0.0059 | 0.018* | 0.033 | 0.015* | ? | 0.018*
SMILES | Cl transport mod | STAT1 inh | STAT1 activator | HSV augment | STAT3 inh | STAT3 activator | KCC2 sec1 | KCC2 bumet counter | KCC2 sec2 | HEK counter1 | KCC2 ouabain | HEK counter2
COC(=O)c1[nH]c2ccc(C)cc2c1NS(=O)(=O)c1ccc(F)c(C)c1 | -2.9* | 4 | 96 | . | 7 | 96 | 0.011 | ? | 0.028 | 0.0079 | 0.029 | 0.01
O=C(NC(=S)Nc1ccccc1N1CCCCC1)c1ccccc1 | 12* | -10 | 108 | i | -1 | 104 | 0.0064 | 0.023* | 0.034 | 0.011* | 0.028* | ?
NC(=S)n1[nH]c(-c2ccccc2)c(N=Nc2ccccc2C(=O)N2CCOCC2)c1=O | . | -6 | 104 | i | -1 | 104 | . | . | . | . | . | .
Cc1cc(CCN2CCC(=O)NC2=O)ccc1OC(C)C | . | -5 | 105 | i | 5 | 99 | . | . | . | . | . | .
Cc1ccc2nc(-c3cccnc3)cc(C(=O)Nc3ccc(F)cc3C)c2c1 | -0.99 | -2 | 99 | i | 2 | 102 | . | . | . | . | . | .
N/C(=N\N=C\c1ccc([N+](=O)[O-])cc1)c1nonc1N | -0.47 | . | . | i | . | . | . | . | . | . | . | .
